Values after ≈ are worked out from the molar mass of the structure shown.
What was measured:
[1] = Inhibition of Escherichia coli DNA topoisomerase 4 relaxation activity measured for 30 mins
Outline: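 TopoIV relaxation plate assay: 1.5 U enzyme with 0.75 µg supercoiled pNO1 plasmid, inhibitor in 10% DMSO/0.008% Tween-20, 37 °C 30 min; E. coli buffer 40 mM HEPES-KOH pH 7.6 with 1 mM ATP, S. aureus buffer 50 mM Tris pH 7.5 with 1.5 mM ATP. Triplex capture, Diamond dye fluorescence 495/537 nm.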

Topoisomerase IV = Topoisomerase IV (Staphylococcus aureus, UniProt P0C1S7+P0C1U9); assay: Inhibition of Staphylococcus aureus DNA topoisomerase 4 relaxation activity measured for 30 mins; assay type: protein-complex assay
Topoisomerase IV, sequence (P0C1U9 whole entry): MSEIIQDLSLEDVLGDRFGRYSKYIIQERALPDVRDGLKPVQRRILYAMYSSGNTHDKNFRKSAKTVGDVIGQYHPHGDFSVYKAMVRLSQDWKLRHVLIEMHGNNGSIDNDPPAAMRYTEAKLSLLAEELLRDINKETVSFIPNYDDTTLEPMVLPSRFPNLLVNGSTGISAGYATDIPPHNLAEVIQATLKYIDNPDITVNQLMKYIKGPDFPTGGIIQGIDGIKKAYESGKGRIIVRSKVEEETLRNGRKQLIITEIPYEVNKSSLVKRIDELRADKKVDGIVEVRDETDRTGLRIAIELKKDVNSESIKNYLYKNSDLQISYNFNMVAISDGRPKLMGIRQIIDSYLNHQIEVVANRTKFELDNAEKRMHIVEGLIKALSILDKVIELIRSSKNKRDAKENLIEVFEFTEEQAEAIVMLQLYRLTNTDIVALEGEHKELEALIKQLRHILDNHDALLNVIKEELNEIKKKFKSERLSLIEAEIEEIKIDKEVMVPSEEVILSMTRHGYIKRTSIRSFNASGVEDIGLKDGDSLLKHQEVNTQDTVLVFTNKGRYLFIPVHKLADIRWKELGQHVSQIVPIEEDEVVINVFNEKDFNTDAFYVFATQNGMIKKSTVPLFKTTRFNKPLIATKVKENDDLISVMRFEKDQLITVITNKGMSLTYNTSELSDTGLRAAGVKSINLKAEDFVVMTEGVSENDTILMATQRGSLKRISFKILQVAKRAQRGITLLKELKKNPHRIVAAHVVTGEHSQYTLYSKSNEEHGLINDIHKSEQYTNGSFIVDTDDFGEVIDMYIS
Topoisomerase IV, sequence (P0C1S7 whole entry): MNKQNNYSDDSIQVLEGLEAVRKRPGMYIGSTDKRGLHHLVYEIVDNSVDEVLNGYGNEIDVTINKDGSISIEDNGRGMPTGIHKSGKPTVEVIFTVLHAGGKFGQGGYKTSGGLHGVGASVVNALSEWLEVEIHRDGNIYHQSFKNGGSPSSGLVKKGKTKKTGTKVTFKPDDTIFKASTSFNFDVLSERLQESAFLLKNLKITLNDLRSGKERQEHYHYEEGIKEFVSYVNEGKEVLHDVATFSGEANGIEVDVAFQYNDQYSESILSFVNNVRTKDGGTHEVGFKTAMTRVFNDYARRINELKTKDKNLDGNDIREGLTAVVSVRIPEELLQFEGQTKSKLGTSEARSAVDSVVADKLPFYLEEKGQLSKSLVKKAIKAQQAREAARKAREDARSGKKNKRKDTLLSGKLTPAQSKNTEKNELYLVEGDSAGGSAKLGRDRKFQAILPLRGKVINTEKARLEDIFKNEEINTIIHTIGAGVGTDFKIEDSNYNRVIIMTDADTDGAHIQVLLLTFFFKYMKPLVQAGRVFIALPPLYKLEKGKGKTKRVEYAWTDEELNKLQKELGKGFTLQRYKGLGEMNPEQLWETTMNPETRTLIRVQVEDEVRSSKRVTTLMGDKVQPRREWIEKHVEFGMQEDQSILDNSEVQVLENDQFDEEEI
Outline: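 TopoIV relaxation plate assay: 1.5 U enzyme with 0.75 µg supercoiled pNO1 plasmid, inhibitor in 10% DMSO/0.008% Tween-20, 37 °C 30 min; E. coli buffer 40 mM HEPES-KOH pH 7.6 with 1 mM ATP, S. aureus buffer 50 mM Tris pH 7.5 with 1.5 mM ATP.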

hERG [2] = assay: Selectivity index, ratio of IC50 for inhibition of hERG fluorescence polarization assay to MIC for antimicrobial activity against multidrug-resisitant Staphylococcus aureus assessed as reduction in bacterial growth; assay type: toxicity; details: human; read-out: Selectivity Index
DNA gyrase [3] = biological target: DNA gyrase (Escherichia coli, UniProt P0AES4+P0AES6); assay: Inhibition of Escherichia coli DNA gyrase supercoiling incubated for 30 mins in presence of ATP; assay type: protein-complex assay
Outline: (§1)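 Gyrase supercoiling plate assay (triplex capture on streptavidin plates with immobilized biotinylated oligonucleotide): 1.5 U enzyme, 0.75 µg relaxed pNO1 plasmid, inhibitor in 10% DMSO/0.008% Tween-20, 37 °C 30 min, 30 µl. Buffer for E. coli: 35 mM Tris pH 7.5, 1 mM ATP; S. aureus: 40 mM HEPES-KOH pH 7.6, 2 mM ATP, 500 mM K-glutamate. Diamond dye fluorescence (ex 495/em 537 nm). Pre-screen 100 and 1 µM; IC50 from seven concentrations by four-parameter fit, mean of two runs.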

Escherichia coli [4] = assay: Antimicrobial activity against Escherichia coli D22 assessed as reduction in bacterial growth incubated for 20 hrs by broth microdilution analysis; assay type: functional
Staphylococcus aureus [5] = assay: Antimicrobial activity against cefoxitin/ciprofloxacin/clindamycin/erythromycin/tetracycline/thiamulin/trimethoprim-resistant Staphylococcus aureus assessed as reduction in bacterial growth incubated for 20 hrs by broth microdilution analysis; assay type: functional
Outline: (§2)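 MIC was determined by broth microdilution per CLSI/EUCAST. Inoculum was 10^5 CFU/mL in cation-adjusted Mueller-Hinton broth with TES, with compounds in DMSO, incubated 20 h at 35 °C. MIC was read visually as the lowest concentration without turbidity. Tetracycline was the plate control.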

[6] = biological target: DNA topoisomerase 2-alpha (Homo sapiens) (UniProt P11388); assay: Inhibition of human DNA topoisomerase 2-alpha assessed as residual activity at 100 uM incubated for 30 mins relative to control
DNA topoisomerase 2-alpha (Homo sapiens), sequence (P11388 whole entry): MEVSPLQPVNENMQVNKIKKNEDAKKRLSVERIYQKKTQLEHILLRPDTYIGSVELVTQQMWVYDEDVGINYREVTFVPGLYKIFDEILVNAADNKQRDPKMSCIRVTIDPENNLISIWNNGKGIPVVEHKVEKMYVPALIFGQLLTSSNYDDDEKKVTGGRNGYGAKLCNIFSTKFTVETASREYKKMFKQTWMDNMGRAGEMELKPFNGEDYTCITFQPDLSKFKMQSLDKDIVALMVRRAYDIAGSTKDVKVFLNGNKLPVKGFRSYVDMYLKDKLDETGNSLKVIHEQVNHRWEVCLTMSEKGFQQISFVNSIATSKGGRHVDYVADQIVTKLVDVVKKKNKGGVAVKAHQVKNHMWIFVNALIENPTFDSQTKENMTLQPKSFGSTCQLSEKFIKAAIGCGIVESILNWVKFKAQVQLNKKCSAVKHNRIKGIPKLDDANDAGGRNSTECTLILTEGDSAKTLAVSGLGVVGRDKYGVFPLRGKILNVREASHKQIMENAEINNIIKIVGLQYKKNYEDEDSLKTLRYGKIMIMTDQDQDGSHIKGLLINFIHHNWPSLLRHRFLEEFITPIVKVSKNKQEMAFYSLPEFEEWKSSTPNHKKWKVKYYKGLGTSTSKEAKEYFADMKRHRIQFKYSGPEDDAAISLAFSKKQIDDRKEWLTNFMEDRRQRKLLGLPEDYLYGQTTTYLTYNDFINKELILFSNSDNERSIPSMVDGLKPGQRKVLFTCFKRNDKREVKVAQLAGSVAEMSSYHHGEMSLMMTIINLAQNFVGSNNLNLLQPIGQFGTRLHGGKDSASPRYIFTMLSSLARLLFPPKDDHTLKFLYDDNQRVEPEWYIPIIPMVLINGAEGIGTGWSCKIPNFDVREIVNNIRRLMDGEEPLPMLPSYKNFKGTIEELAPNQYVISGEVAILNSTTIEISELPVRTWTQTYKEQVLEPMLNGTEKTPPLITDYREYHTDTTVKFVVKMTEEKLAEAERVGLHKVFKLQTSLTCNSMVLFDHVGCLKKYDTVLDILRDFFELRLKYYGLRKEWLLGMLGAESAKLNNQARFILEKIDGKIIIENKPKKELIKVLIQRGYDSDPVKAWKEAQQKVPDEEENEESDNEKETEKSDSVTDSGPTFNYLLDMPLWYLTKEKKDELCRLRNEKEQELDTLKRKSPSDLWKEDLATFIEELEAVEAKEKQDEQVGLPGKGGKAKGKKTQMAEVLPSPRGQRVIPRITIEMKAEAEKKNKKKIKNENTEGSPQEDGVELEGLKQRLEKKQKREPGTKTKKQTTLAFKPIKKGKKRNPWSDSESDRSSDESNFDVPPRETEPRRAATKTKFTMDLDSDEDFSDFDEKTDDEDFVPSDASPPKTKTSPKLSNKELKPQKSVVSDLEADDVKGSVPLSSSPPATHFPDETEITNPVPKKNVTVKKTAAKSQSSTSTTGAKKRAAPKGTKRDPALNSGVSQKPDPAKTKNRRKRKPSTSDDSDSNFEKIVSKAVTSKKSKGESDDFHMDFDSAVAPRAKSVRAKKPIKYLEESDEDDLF

Staphylococcus aureus [7] = assay: Antimicrobial activity against cefoxitin/gentamicin/kanamycin/rifampicin/streptomycin/sulfamethoxazole/tetracycline-resistant Staphylococcus aureus assessed as reduction in bacterial growth incubated for 20 hrs by broth microdilution analysis; assay type: functional; outline: as §2
Escherichia coli [8] = assay: Antimicrobial activity against multidrug-resistant Escherichia coli assessed as reduction in bacterial growth incubated for 20 hrs by broth microdilution analysis; assay type: functional; outline: as §2
[9] = Antimicrobial activity against Salmonella alachua RDK 030c assessed as reduction in bacterial growth incubated for 20 hrs by broth microdilution analysis; assay type: functional
[10] = biological target: Voltage-gated inwardly rectifying potassium channel KCNH2 (Homo sapiens, UniProt Q12809); assay: Inhibition of hERG fluorescence polarization assay; assay type: toxicity
Voltage-gated inwardly rectifying potassium channel KCNH2, sequence (Q12809 whole entry): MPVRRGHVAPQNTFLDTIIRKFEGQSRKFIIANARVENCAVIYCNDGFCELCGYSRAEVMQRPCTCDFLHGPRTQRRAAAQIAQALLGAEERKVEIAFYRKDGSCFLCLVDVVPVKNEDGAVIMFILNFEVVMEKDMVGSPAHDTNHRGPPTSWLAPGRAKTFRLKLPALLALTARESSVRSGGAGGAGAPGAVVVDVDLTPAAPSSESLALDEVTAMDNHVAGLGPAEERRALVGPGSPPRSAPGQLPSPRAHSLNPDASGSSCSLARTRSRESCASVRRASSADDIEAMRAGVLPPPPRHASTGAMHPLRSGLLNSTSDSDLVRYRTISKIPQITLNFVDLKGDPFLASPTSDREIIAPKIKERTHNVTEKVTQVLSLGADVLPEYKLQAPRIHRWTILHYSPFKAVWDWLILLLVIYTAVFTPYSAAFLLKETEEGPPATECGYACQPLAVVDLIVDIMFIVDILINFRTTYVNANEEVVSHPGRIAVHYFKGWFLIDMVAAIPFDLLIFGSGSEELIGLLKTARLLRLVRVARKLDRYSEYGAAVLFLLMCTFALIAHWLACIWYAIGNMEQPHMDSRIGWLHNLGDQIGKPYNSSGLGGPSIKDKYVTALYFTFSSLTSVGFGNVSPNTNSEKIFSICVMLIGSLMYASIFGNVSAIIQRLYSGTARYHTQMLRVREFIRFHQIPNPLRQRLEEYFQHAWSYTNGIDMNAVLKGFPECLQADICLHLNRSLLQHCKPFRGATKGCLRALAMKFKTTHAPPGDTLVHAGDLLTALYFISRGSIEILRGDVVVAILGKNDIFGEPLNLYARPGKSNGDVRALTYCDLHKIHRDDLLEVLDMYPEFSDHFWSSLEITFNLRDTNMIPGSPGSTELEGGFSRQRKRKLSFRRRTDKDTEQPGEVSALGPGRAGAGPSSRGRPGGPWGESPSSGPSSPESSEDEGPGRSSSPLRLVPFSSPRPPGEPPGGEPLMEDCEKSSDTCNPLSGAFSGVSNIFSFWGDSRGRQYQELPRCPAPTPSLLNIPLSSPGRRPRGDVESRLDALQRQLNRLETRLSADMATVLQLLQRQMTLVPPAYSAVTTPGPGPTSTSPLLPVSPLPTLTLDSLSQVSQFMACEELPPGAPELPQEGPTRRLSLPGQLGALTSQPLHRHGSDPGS

Acinetobacter baumannii = assay: Antimicrobial activity against Acinetobacter baumannii assessed as reduction in bacterial growth incubated for 20 hrs by broth microdilution analysis; assay type: functional
HepG2 = assay: Cytotoxicity against human HepG2 cells assessed as inhibition of cell growth at 50 uM incubated for 72 hrs by […]; assay type: functional; set-up: scale not given: the % may be the effect or the level left
Outline: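 HepG2 in DMEM with 10% FBS, 2 mM glutamine, penicillin/streptomycin, 37 °C, 5% CO₂; seeded 8,000 cells/well, attached overnight, then treated 1.25–100 µM or vehicle for 72 h. Metabolic activity by CellTiter 96 Aqueous One (MTS) absorbance 492 nm.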

DNA gyrase [11] = biological target: DNA gyrase (Staphylococcus aureus, UniProt P0A0K8+P20831); assay: Inhibition of Staphylococcus aureus DNA gyrase supercoiling incubated for 30 mins in presence of ATP; assay type: protein-complex assay; outline: as §1
[12] = Acute toxicity in zebrafish embryos assessed as lethal concentration compound administered from 6 hrs post fertilization and measured after 120 hrs post fertilization; set-up: species or system Danio rerio; details: in vivo
Outline: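 Wild-type AB zebrafish embryos in E3 medium at 28 °C were exposed by immersion from 6 hpf to 0.39–25 µg/mL (top dose 12.5 µg/mL for one compound), with DMSO at most 0.25%. Controls were 0.25% DMSO and 25 µg/mL doxorubicin. Embryos were inspected daily for death and toxicity signs through 120 hpf. Runs were in triplicate, with 24 embryos per concentration.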

Escherichia coli [13] = assay: Antimicrobial activity against Escherichia coli N43 assessed as reduction in bacterial growth incubated for 20 hrs by broth microdilution analysis; assay type: functional
Enterococcus faecalis = assay: Antimicrobial activity against Enterococcus faecalis DRK 057 assessed as reduction in bacterial growth incubated for 20 hrs by broth microdilution analysis; assay type: functional
Escherichia coli [14] = assay: Antimicrobial activity against Escherichia coli ATCC 25922 assessed as reduction in bacterial growth incubated for 20 hrs by broth microdilution analysis; assay type: functional
Staphylococcus aureus [15] = assay: Antimicrobial activity against Staphylococcus aureus ATCC 29213 assessed as reduction in bacterial growth incubated for 20 hrs by broth microdilution analysis; assay type: functional; outline: as §2
Pseudomonas aeruginosa = assay: Antimicrobial activity against Pseudomonas aeruginosa RDK 184 assessed as reduction in bacterial growth incubated for 20 hrs by broth microdilution analysis; assay type: functional
Staphylococcus aureus [16] = assay: Antimicrobial activity against multidrug-resistant Staphylococcus aureus assessed as reduction in bacterial growth incubated for 20 hrs by broth microdilution analysis; assay type: functional; outline: as §2
hERG [17] = assay: Selectivity index, ratio of IC50 for inhibition of hERG fluorescence polarization assay to MIC for antimicrobial activity against Staphylococcus aureus ATCC 29213 assessed as reduction in bacterial growth; assay type: toxicity; details: human; read-out: Selectivity Index
Klebsiella pneumoniae = assay: Antimicrobial activity against Klebsiella pneumoniae assessed as reduction in bacterial growth incubated for 20 hrs by broth microdilution analysis; assay type: functional

Row | SMILES | IC50 [1] | IC50 (Topoisomerase IV) | selectivity ratio (hERG [2]) | IC50 (DNA gyrase [3]) | MIC (Escherichia coli [4]) | MIC (Staphylococcus aureus [5]) | Activity [6] | MIC (Staphylococcus aureus [7]) | MIC (Escherichia coli [8]) | MIC [9] | IC50 [10] | MIC (Acinetobacter baumannii) | Activity (HepG2) | IC50 (DNA gyrase [11]) | MIC (Escherichia coli [13]) | MIC (Enterococcus faecalis) | MIC (Escherichia coli [14]) | MIC (Staphylococcus aureus [15]) | MIC (Pseudomonas aeruginosa) | MIC (Staphylococcus aureus [16]) | other results
1 | COc1ccc2nccc(CCN3CCC(NC(=O)c4cc(F)c(Br)c(F)c4)CC3)c2n1 | 40 nM | 84 nM | 0.493 | 114 nM | 0.247 µM (≈ 0.125 µg/mL) | 0.247 µM (≈ 0.125 µg/mL) | 102% | 0.061 µM (≈ 0.0308 µg/mL) | 253 µM (≈ 128 µg/mL) | > 253 µM | 122 nM | 3.96 µM (≈ 2 µg/mL) | 61% | 108 nM | 0.061 µM (≈ 0.0308 µg/mL) | 0.495 µM (≈ 0.25 µg/mL) | 63.3 µM (≈ 32 µg/mL) | 0.061 µM (≈ 0.0308 µg/mL) | > 253 µM | 0.125 µM (≈ 0.0632 µg/mL) | LC50 at 114 h [12]: > 25 µg/mL; selectivity ratio (hERG [17]): 1.99; MIC (Klebsiella pneumoniae): > 253 µM
2 | COc1ccc2nccc(OC[C@H]3CC[C@H](NC(=O)c4cc(F)c(Br)c(F)c4)CC3)c2n1 | > 100000 nM | > 100000 nM | ≥ 0.119 | > 100000 nM | 64.8 µM (≈ 32.8 µg/mL) | 64.8 µM (≈ 32.8 µg/mL) | 101% | > 64.8 µM | > 64.8 µM | > 64.8 µM | > 30000 nM | > 64.8 µM | 90% | > 100000 nM | 64.8 µM (≈ 32.8 µg/mL) | > 64.8 µM | 64.8 µM (≈ 32.8 µg/mL) | 253 µM (≈ 128 µg/mL) | > 64.8 µM | > 64.8 µM | selectivity ratio (hERG [17]): ≥ 0.119; MIC (Klebsiella pneumoniae): > 64.8 µM
3 | COc1ccc2nccc(CCN3CCC(NC(=O)c4ccc(I)c(F)c4)CC3)c2n1 | 43 nM | 261 nM | 0.41 | 277 nM | 0.468 µM (≈ 0.25 µg/mL) | 0.234 µM (≈ 0.125 µg/mL) | 102% | 0.058 µM (≈ 0.031 µg/mL) | > 240 µM | > 240 µM | 96 nM | 240 µM (≈ 128 µg/mL) | 89% | 114 nM | 0.234 µM (≈ 0.125 µg/mL) | 0.468 µM (≈ 0.25 µg/mL) | 240 µM (≈ 128 µg/mL) | 0.058 µM (≈ 0.031 µg/mL) | > 240 µM | 0.234 µM (≈ 0.125 µg/mL) | selectivity ratio (hERG [17]): 1.65; MIC (Klebsiella pneumoniae): > 240 µM
4 | COc1ccc2nccc(CCN3CCC(NC(=O)c4cc(F)c(Cl)c(F)c4)CC3)c2n1 | 41 nM | 177 nM | 0.656 | 236 nM | 0.542 µM (≈ 0.25 µg/mL) | 0.271 µM (≈ 0.125 µg/mL) | 101% | 0.137 µM (≈ 0.0631 µg/mL) | > 278 µM | > 278 µM | 178 nM | 4.34 µM (≈ 2 µg/mL) | 84% | 220 nM | 0.135 µM (≈ 0.0622 µg/mL) | 2.17 µM (≈ 1 µg/mL) | 69.4 µM (≈ 32 µg/mL) | 0.137 µM (≈ 0.0631 µg/mL) | > 278 µM | 0.271 µM (≈ 0.125 µg/mL) | selectivity ratio (hERG [17]): 1.3; MIC (Klebsiella pneumoniae): > 278 µM

— ChEMBL document CHEMBL5385870, “Amide containing NBTI antibacterials with reduced hERG inhibition, retained antimicrobial activity against gram-positive bacteria and in vivo efficacy” (Eur J Med Chem, 2023)
